Assay results: article PMC6001651 (International Journal of Biological Sciences, 2018)
Where no end group is shown, it is not given here.

Columns and labels:
Circular dichroism = assay type: physicochemical; details: 100 µM peptide, 20 °C
Method in brief: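 Test compound at 100 µM was dissolved in 10 mM ammonium acetate or in 50% TFE (v/v in 10 mM ammonium acetate) and read in a 1-mm cuvette. Spectra covered 190–260 nm at 20 °C, with three accumulations, 200 nm/min scan speed, 1 nm bandwidth and 0.5 nm data pitch. % α-helix was estimated by K2D on DichroWeb.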

Stability in serum = assay type: in vitro ADME; details: 10% FBS in RPMI-1640, 37 °C
Method in brief: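 Test compound at 50 μM was incubated in RPMI-1640 with 10% FBS at 37 °C for 24 h. Every 4 h, an aliquot was mixed with two volumes of 96% ethanol, held at 4 °C for 15 min and spun at 18,000× g for 2 min. Supernatants were analysed by RP-HPLC and MALDI-TOF. % remaining was the peak area relative to a serum-free stock; three independent experiments, mean ± s.d.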

S. aureus (NCTC 10788) = experiment: Antimicrobial assay; assay type: cell-based
Method in brief: (§1)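 Each organism was grown in Mueller-Hinton broth, and 10^5 CFU/mL were exposed to test compound at 1–512 μM in two-fold dilutions. Plates were incubated at 37 °C in humidified air for 16–24 h. For MBC, 20 µL from each well was plated on Mueller-Hinton agar. MBC was the lowest concentration giving no colonies.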

E. coli (NCTC 10418) = experiment: Antimicrobial assay; assay type: cell-based
Method in brief: as §1

C. albicans (NCTC 1467) = experiment: Antimicrobial assay; assay type: cell-based
Method in brief: as §1

[1] = system: methicillin-resistant S. aureus (MRSA; ATCC 12493); experiment: Antimicrobial assay; assay type: cell-based
Method in brief: as §1

[2] = system: P. aeruginosa (ATCC 27853); experiment: Antimicrobial assay; assay type: cell-based
Method in brief: as §1

E. faecalis (NCTC 12697) = experiment: Antimicrobial assay; assay type: cell-based
Method in brief: as §1

[3] = system: all the microorganisms that we examined; experiment: Antimicrobial assays, summary over all microorganisms examined; assay type: cell-based
Method in brief: as §1

S. aureus biofilm = assay type: cell-based
P. aeruginosa biofilm = assay type: cell-based
[4] = system: biofilm formation by S. aureus and P. aeruginosa; assay type: cell-based
[5] = system: non-small cell lung cancer H157; experiment: MTT anti-cancer assay; assay type: cell-based, human; details: H157, 24 h
Method in brief: (§2)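 Cells were seeded at 5000/well, grown 24 h at 37 °C in 5% CO2, then serum-starved for 6 h. Test compound at ten-fold concentrations from 10^-4 to 10^-9 M in serum-free medium was added for 24 h. MTT (5 mg/ml solution) was added for 4–6 h, formazan was dissolved in DMSO and OD was read at 550 nm. IC50 came from normalised curves; three independent experiments, mean ± s.d.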

melanocyte MDA-MB-435S = experiment: MTT anti-cancer assay; assay type: cell-based, human; details: MBD-MB-435S, 24 h
Method in brief: as §2

[6] = system: human prostate carcinoma PC-3; experiment: MTT anti-cancer assay; assay type: cell-based; details: PC-3, 24 h
Method in brief: as §2

[7] = system: human glioblastoma astrocytoma U251MG; experiment: MTT anti-cancer assay; assay type: cell-based; details: U251-MG, 24 h
Method in brief: as §2

[8] = system: human breast cancer MCF-7; experiment: MTT anti-cancer assay; assay type: cell-based; details: MCF-7, 24 h
Method in brief: as §2

[9] = system: normal human microvessel endothelial cells HMEC-1; experiment: MTT assay on normal cells; assay type: cell-based
Method in brief: as §2

[10] = system: five diverse human cancer cell lines; experiment: MTT anti-cancer assay, summary over five cancer cell lines; assay type: cell-based; details: read-out: IC50s over the cancer cell lines
Method in brief: as §2

Haemolysis assay = assay type: cell-based; details: horse erythrocytes, 2% suspension
Method in brief: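 A 2% horse erythrocyte suspension in PBS was incubated with test compound at 1–512 μM for 2 h at 37 °C, with PBS and 1% Triton X-100 as controls. After centrifugation at 900× g for 5 min, supernatant absorbance was read at 550 nm. HC50 was calculated from normalised curves.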

For RKKRRQRRRLNLKALLAVAKKIL-NH2 [tMP-C], the “% α-helix 10 mM NH4AC” value (Circular dichroism; 10 mM NH4AC buffer) was 9%, the “% α-helix 50% TFE (v/v)” value (Circular dichroism; 50% TFE in 10 mM NH4AC) was 28% and the “serum stability (in words)” value (Stability in serum) was “poor serum stability”. For the same substance, the MBC (S. aureus (NCTC 10788)) was 4 µM, the MIC (S. aureus (NCTC 10788)) was 4 µM and the MBC (E. coli (NCTC 10418)) was 2 µM. For the same substance, the MIC (E. coli (NCTC 10418)) was 2 µM, the MBC (C. albicans (NCTC 1467)) was 2 µM and the MIC (C. albicans (NCTC 1467)) was 2 µM. It also gave an MBC [1] of 8 µM, an MIC [1] of 4 µM and an MBC [2] of 4 µM. For the same substance, the MIC [2] was 4 µM, the MBC (E. faecalis (NCTC 12697)) was 16 µM and the MIC (E. faecalis (NCTC 12697)) was 8 µM. The “MIC and MBC values” [3] was “at most 16 µM”, the MBIC (S. aureus biofilm; S. aureus biofilm formation) was 32 µM and the MBEC (S. aureus biofilm; S. aureus existing biofilm) was 256 µM. For the same substance, the MBIC (P. aeruginosa biofilm; P. aeruginosa biofilm formation) was 8 µM, the MBEC (P. aeruginosa biofilm; P. aeruginosa existing biofilm) was 128 µM and the “maximum MBIC” value [4] was 32 µM. It also gave an IC50 [5] of 2.79 µM, an IC50 (melanocyte MDA-MB-435S) of 3.86 µM and an IC50 [6] of 3.86 µM. The IC50 [7] was 3.36 µM, the IC50 [8] was 3.7 µM and the inhibitory effect ([9]; HMEC-1, concentration of 10 µM) was 60%. For the same substance, the IC50 ([9]; HMEC-1 normal cells, 24 h, MTT) was 9.18 µM, the IC50 [10] was less than 4 µM and the HC50 at 2 h (Haemolysis assay) was 77.9 µM.
